Measurements: ChEMBL document CHEMBL1151761, “Radiohalogenated prostate-specific membrane antigen (PSMA)-based ureas as imaging agents for prostate cancer” (J Med Chem, 2008)

Tests used:
Assay type in all cases: ADME, organism-based
[1] = Ratio of drug level in PC3 PIP tumor to PC3 flu tumor of human PSMA expressing PC3 PIP and PSMA deficient human PC3 flu cells xenografted SCID mouse at 2 uCi, iv after 30 mins; conditions: in vivo, 0.5 h
Procedure, shortened: (§1)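 Male SCID mice carried subcutaneous PSMA+ PC-3 PIP (left shoulder) and PC-3 flu (right shoulder) xenografts, 1-5 × 10^6 cells in HBSS, and were used at 3-5 mm tumor diameter. Tail-vein injection of 2 µCi radioligand; four mice per time point, killed by cervical dislocation. %ID/g from a standard dilution of the dose, decay-corrected, mean ± SD; PIP tumor:organ ratios.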

[2] = Ratio of drug level in PC3 PIP tumor to PC3 flu tumor of human PSMA expressing PC3 PIP and PSMA deficient human PC3 flu cells xenografted SCID mouse at 2 uCi, iv after 2 hrs; conditions: in vivo; procedure, shortened: as §1
[3] = Ratio of drug level in PC3 PIP tumor to PC3 flu tumor of human PSMA expressing PC3 PIP and PSMA deficient human PC3 flu cells xenografted SCID mouse at 2 uCi, iv after 5 hrs; conditions: in vivo; procedure, shortened: as §1
Kidney [4] = assay: Biodistribution in kidney of PSMA expressing human PC3 PIP and PSMA deficient human PC3 flu cells xenografted SCID mouse at 2 uCi, iv after 30 mins; conditions: in vivo, 0.5 h
[5] = Biodistribution in PC3 flu tumor of PSMA expressing human PC3 PIP and PSMA deficient human PC3 flu cells xenografted SCID mouse at 2 uCi, iv after 30 mins; conditions: in vivo, 0.5 h; procedure, shortened: as §1
Liver [6] = assay: Biodistribution in liver of PSMA expressing human PC3 PIP and PSMA deficient human PC3 flu cells xenografted SCID mouse at 2 uCi, iv after 60 mins; conditions: in vivo, 1 h
Stomach = assay: Biodistribution in stomach of PSMA expressing human PC3 PIP and PSMA deficient human PC3 flu cells xenografted SCID mouse at 2 uCi, iv after 60 mins; conditions: in vivo, 1 h
[7] = Biodistribution in small intestine of PSMA expressing human PC3 PIP and PSMA deficient human PC3 flu cells xenografted SCID mouse at 2 uCi, iv after 60 mins; conditions: in vivo, 1 h; procedure, shortened: as §1
[8] = Biodistribution in PC3 flu tumor of PSMA expressing human PC3 PIP and PSMA deficient human PC3 flu cells xenografted SCID mouse at 2 uCi, iv after 60 mins; conditions: in vivo, 1 h; procedure, shortened: as §1
Pancreas [9] = assay: Biodistribution in pancreas of PSMA expressing human PC3 PIP and PSMA deficient human PC3 flu cells xenografted SCID mouse at 2 uCi, iv after 2 hrs; conditions: in vivo
Kidney [10] = assay: Biodistribution in kidney of PSMA expressing human PC3 PIP and PSMA deficient human PC3 flu cells xenografted SCID mouse at 2 uCi, iv after 2 hrs; conditions: in vivo
Liver [11] = assay: Biodistribution in liver of PSMA expressing human PC3 PIP and PSMA deficient human PC3 flu cells xenografted SCID mouse at 2 uCi, iv after 5 hrs; conditions: in vivo
Spleen = assay: Biodistribution in spleen of PSMA expressing human PC3 PIP and PSMA deficient human PC3 flu cells xenografted SCID mouse at 2 uCi, iv after 5 hrs; conditions: in vivo
[12] = Biodistribution in PC3 flu tumor of PSMA expressing human PC3 PIP and PSMA deficient human PC3 flu cells xenografted SCID mouse at 2 uCi, iv after 5 hrs; conditions: in vivo; procedure, shortened: as §1
[13] = Ratio of drug level in tumor to stomach of human PSMA expressing PC3 PIP and PSMA deficient human PC3 flu cells xenografted SCID mouse at 2 uCi, iv after 30 mins; conditions: in vivo, 0.5 h
Procedure, shortened: (§2)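 Male SCID mice carried subcutaneous xenografts: PSMA+ PC-3 PIP behind the left shoulder and PSMA− PC-3 flu behind the right, 1–5 × 10^6 cells in HBSS. Mice were used at 3–5 mm tumor diameter. 2 μCi was given by tail vein, and 4 mice per time point were killed by cervical dislocation. %ID/g came from a standard dilution of the dose, decay-corrected. Ratio is PIP tumor %ID/g to organ %ID/g.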

[14] = Ratio of drug level in tumor to blood of human PSMA expressing PC3 PIP and PSMA deficient human PC3 flu cells xenografted SCID mouse at 2 uCi, iv after 60 mins
Procedure, shortened: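 Male SCID mice carried subcutaneous xenografts of PSMA+ PC-3 PIP cells behind the left shoulder and PSMA− PC-3 flu cells behind the right (1–5 × 10^6 cells in HBSS), used at a tumour diameter of 3–5 mm. Each mouse received 2 μCi of radioiodinated tracer via the tail vein. Tissues were harvested at each time point for %ID/g against a standard dilution of the dose, decay-corrected. Ratios are PIP tumour:organ.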

[15] = Ratio of drug level in tumor to lung of human PSMA expressing PC3 PIP and PSMA deficient human PC3 flu cells xenografted SCID mouse at 2 uCi, iv after 60 mins; conditions: in vivo, 1 h; procedure, shortened: as §1
[16] = Ratio of drug level in tumor to stomach of human PSMA expressing PC3 PIP and PSMA deficient human PC3 flu cells xenografted SCID mouse at 2 uCi, iv after 60 mins; conditions: in vivo, 1 h; procedure, shortened: as §2
[17] = Ratio of drug level in tumor to pancreas of human PSMA expressing PC3 PIP and PSMA deficient human PC3 flu cells xenografted SCID mouse at 2 uCi, iv after 60 mins; conditions: in vivo, 1 h; procedure, shortened: as §2
[18] = Ratio of drug level in tumor to large intestine of human PSMA expressing PC3 PIP and PSMA deficient human PC3 flu cells xenografted SCID mouse at 2 uCi, iv after 60 mins; conditions: in vivo, 1 h; procedure, shortened: as §1
[19] = Ratio of drug level in tumor to heart of human PSMA expressing PC3 PIP and PSMA deficient human PC3 flu cells xenografted SCID mouse at 2 uCi, iv after 2 hrs; conditions: in vivo; procedure, shortened: as §1
[20] = Ratio of drug level in tumor to stomach of human PSMA expressing PC3 PIP and PSMA deficient human PC3 flu cells xenografted SCID mouse at 2 uCi, iv after 2 hrs; conditions: in vivo; procedure, shortened: as §2
[21] = Ratio of drug level in tumor to kidney of human PSMA expressing PC3 PIP and PSMA deficient human PC3 flu cells xenografted SCID mouse at 2 uCi, iv after 2 hrs; conditions: in vivo; procedure, shortened: as §1
[22] = Ratio of drug level in tumor to stomach of human PSMA expressing PC3 PIP and PSMA deficient human PC3 flu cells xenografted SCID mouse at 2 uCi, iv after 5 hrs; conditions: in vivo; procedure, shortened: as §2
[23] = Ratio of drug level in tumor to kidney of human PSMA expressing PC3 PIP and PSMA deficient human PC3 flu cells xenografted SCID mouse at 2 uCi, iv after 5 hrs; conditions: in vivo; procedure, shortened: as §1
[24] = Ratio of drug level in tumor to bladder of human PSMA expressing PC3 PIP and PSMA deficient human PC3 flu cells xenografted SCID mouse at 2 uCi, iv after 5 hrs; conditions: in vivo; procedure, shortened: as §1
Blood = assay: Biodistribution in blood of PSMA expressing human PC3 PIP and PSMA deficient human PC3 flu cells xenografted SCID mouse at 2 uCi, iv after 30 mins; conditions: in vivo, 0.5 h
Lung = assay: Biodistribution in lung of PSMA expressing human PC3 PIP and PSMA deficient human PC3 flu cells xenografted SCID mouse at 2 uCi, iv after 30 mins; conditions: in vivo, 0.5 h
Pancreas [25] = assay: Biodistribution in pancreas of PSMA expressing human PC3 PIP and PSMA deficient human PC3 flu cells xenografted SCID mouse at 2 uCi, iv after 30 mins; conditions: in vivo, 0.5 h

## O=C(O)CC[C@H](NC(=O)N[C@@H](CCCCNC(=O)c1ccc([18F])cc1)C(=O)O)C(=O)O
[1]
  Ratio: 11
[2]
  Ratio: 15
[3]
  Ratio: 35
Kidney [4]
  Drug uptake: 72 % ID/g
[5]
  Drug uptake: 0.8 % ID/g
Liver [6]
  Drug uptake: 5.8 % ID/g
Stomach
  Drug uptake: 0.25 % ID/g
[7]
  Drug uptake: 0.6 % ID/g
[8]
  Drug uptake: 0.3 % ID/g
Pancreas [9]
  Drug uptake: 0.15 % ID/g
Kidney [10]
  Drug uptake: 29 % ID/g
Liver [11]
  Drug uptake: 1 % ID/g
Spleen
  Drug uptake: 1 % ID/g
[12]
  Drug uptake: 0.1 % ID/g
[13]
  Ratio: 11
[14]
  Kp at 1 h: 9
[15]
  Ratio: 13
[16]
  Ratio: 26
[17]
  Ratio: 21
[18]
  Ratio: 13
[19]
  Ratio: 25
[20]
  Ratio: 13
[21]
  Ratio: 0.1
[22]
  Ratio: 88
[23]
  Ratio: 0.3
[24]
  Ratio: 0.7
Blood
  Drug uptake: 2.5 % ID/g
Lung
  Drug uptake: 1.7 % ID/g
Pancreas [25]
  Drug uptake: 0.8 % ID/g
